This is a sample that favours compounds with a hit; in the whole collection about 0.79% have one here.
mIAP inh – mouse IAP inhibition; purified mouse IAP, CDP-Star luminescence, 30 min; inhibition, % at 10 µM; 330,000 tested, 0.2% active; AID 2806;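 active means inhibition of at least 40% at 10 µM in the primary screen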;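 further: plate controls were DMSO with enzyme for no effect and no enzyme wells for full effect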
bIAP act – intestinal alkaline phosphatase (bovine) activation; 200,000 tested, 0.17% active; purified bovine IAP, CDP-star luminescence, 30 min; hits give high values; fold of DMSO-control signal, blank-subtracted; activation factor at 20 µM;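 active means activation factor of 2 or more at 20 µM, a signal rise over negative controls twice the positive control's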
mIAP activ – increases mouse intestinal alkaline phosphatase activity. activation factor at 10 µM. AID 2805. 330,000 tested, 0.24% active. muIAP, CDP-Star luminescence, 30 min; hits give high values; 1 = vehicle-only enzyme signal, 0 = enzyme-free wells;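 active means activation factor of at least 2 at 20 µM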
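Assay system: mouse IAP enzyme; reagent: chemiluminescent substrate CDP-Star; dosing: test compounds delivered from DMSO solution; schedule: 30 min at room temperature; measured by: luminescence from enzymatic CDP-Star hydrolysis; controls: DMSO-only wells and no-enzyme negative control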
hIAP inh – human IAP inhibition; P09923; purified IAP, CDP-Star luminescence, 30 min; inhibition, % at 10 µM; 330,000 tested, 0.12% active; AID 2544;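 active means inhibition reaching a set limit with compound at 10 µM in the primary screen, cut at about 35% in these data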;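 further: plate controls were DMSO wells with enzyme for no effect and no-enzyme buffer wells for full effect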
Target sequence (P09923 whole entry, looked up): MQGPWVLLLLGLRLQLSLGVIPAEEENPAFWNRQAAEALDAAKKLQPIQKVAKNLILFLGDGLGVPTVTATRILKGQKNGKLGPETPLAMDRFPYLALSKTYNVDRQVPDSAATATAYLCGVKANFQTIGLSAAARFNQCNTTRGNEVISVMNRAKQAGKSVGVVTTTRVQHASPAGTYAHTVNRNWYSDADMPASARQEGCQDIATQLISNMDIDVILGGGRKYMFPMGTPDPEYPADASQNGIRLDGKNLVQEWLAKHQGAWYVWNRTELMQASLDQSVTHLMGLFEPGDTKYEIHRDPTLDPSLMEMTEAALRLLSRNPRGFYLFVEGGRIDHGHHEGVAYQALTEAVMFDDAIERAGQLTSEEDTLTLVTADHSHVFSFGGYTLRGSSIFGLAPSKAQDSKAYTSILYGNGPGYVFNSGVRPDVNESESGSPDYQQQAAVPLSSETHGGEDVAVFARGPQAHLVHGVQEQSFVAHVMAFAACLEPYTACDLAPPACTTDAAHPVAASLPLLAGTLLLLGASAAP
hIAP act – human IAP activation; purified human IAP, CDP-Star luminescence, 30 min; hits give high values; 1 = vehicle-only enzyme, 0 = enzyme-free background; activation factor at 10 µM; 330,000 tested, 0.16% active;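 active means activation factor of the enzyme at least 2-fold when tested at 20 µM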
bIAP inhibitor – intestinal alkaline phosphatase (bovine) inhibition | purified bovine IAP, CDP-star luminescence, 30 min | inhibition, % at 20 µM | 190,000 tested, under 10 active;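 active means over 50% inhibition of intestinal alkaline phosphatase at 20 µM in the single-dose screen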
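Assay system – bovine IAP enzyme · Quantity – bovine IAP at 1/65,000,000 final dilution · Detection – CDP-star luminescence signal · Times – 30 min reaction at room temperature · Also added – CDP-star substrate at 30 µM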
mIAP inh confirm – mouse IAP inhibition confirmation. shares compounds with mIAP inh. purified mouse IAP, CDP-Star luminescence, 30 min. inhibition, % at 10 µM. 11,000 tested, 4.7% active;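 active means inhibition of at least 40% at 10 µM in either of the two replicates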;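 further: plate controls were DMSO wells with enzyme for no effect and buffer wells lacking enzyme for full effect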
The depositor's hits bear a star; x = no result given.

SMILES	mIAP inh	bIAP act	mIAP activ	hIAP inh	hIAP act	bIAP inhibitor	mIAP inh confirm
NNC(=O)c1oc2nc(-c3ccco3)cc(-c3ccco3)c2c1N	62.4*	x	0.376	7.8	0.922	x	71.8*
Nc1nnc(CC(=O)N/N=C/c2cc([N+](=O)[O-])cc(Br)c2O)s1	47.5*	1.2	0.525	-9.2	1.09	-18.6	46.5*
COc1ccc(CNc2ncnc3c2[nH]c2ccccc23)cc1	-206.5	x	3.06*	-64.5	1.65	x	-171.2
CSc1ccc(/C=N/Nc2nc(C)cc(=O)[nH]2)cc1	0.3	1.1	0.997	-3.6	1.04	-12.0	x
S=C(NCCC(c1ccccc1)c1ccccc1)Nc1cccc(Cl)c1	-305.1	1.7	4.05*	-70.0	1.7	-69.7	-273.6
COc1cc(NC(=O)NC2Cc3ccccc3C2)cc(OC)c1	-237.4	x	3.37*	-28.4	1.28	x	-168.8
O=C(/C=C/c1ccco1)NC(=S)NNC(=O)c1ccco1	49.2*	0.9	0.508	-48.2	1.48	5.7	54.3*
Cn1cccc1C(=O)OCC(=O)Nc1ccc2c(c1)OCCO2	-5.7	x	1.06	-26.8	1.27	x	x
CCN(CC)S(=O)(=O)c1ccc(NC(=O)Nc2cccc(C(F)(F)F)c2)cc1	-180.8	0.8	2.81*	25.9	0.741	16.5	-102.6
COc1ccc(OCC(=O)NNC(=O)c2nn(C)c(=O)c3ccccc23)cc1	9.1	1.1	0.909	-21.6	1.22	-5.6	x
O=C(CCCN1C(=O)/C(=C/c2ccco2)SC1=S)Nc1ccccc1C(=O)O	69.1*	x	0.309	7.3	0.927	x	61.5*
O=C(NN1C(=O)/C(=C/C=C/c2ccco2)SC1=S)c1ccncc1	77.3*	x	0.227	6.5	0.935	x	76.6*
C#CCOCCOCCOCCNc1nc(N2CCOCC2)nc(N2CCN(C(=O)[C@H]([C@@H](C)CC)n3cc(CCCN=C(N)N)nn3)CC2)n1	-16.0	0.9	1.16	4.7	0.953	6.9	x
CCCN1C2CCCC1CC(NC(=S)Nc1cccc(C)c1C)C2 (configuration not stated)	-6.9	x	1.07	-17.1	1.17	x	x
O=C(NC1CCCCC1)Oc1cc2oc(=O)sc2cc1Br	60.4*	x	0.396	2.2	0.978	x	80.6*
COC(=O)CN1C(=O)C(O)(CC(=O)c2ccccc2)c2ccccc21 (configuration not stated)	-1.1	0.9	1.01	-17.3	1.17	5.5	x
NS(=O)(=O)c1cccc(NC(=O)CSc2nnc(-c3ccncc3)n2C2CC2)c1	50.2*	x	0.498	5.4	0.946	x	58.5*
O=c1c2c(O)cc(O)cc2oc2c(O)ccc(O[C@H]3O[C@@H](CO)[C@H](O)[C@@H](O)[C@@H]3O)c12	9.5	x	0.905	0.1	0.999	x	x
COc1ccc(CN2CC(=O)N3[C@H]4c5ccccc5OC[C@@H]4[C@H](c4ccccc4)[C@]3(C)C2=O)cc1	14.4	x	0.856	-5.8	1.06	x	x
Cc1ccc(NC(=O)CCCC(=O)O)c(-c2nc3ccccc3[nH]c2=O)c1	-1.0	x	1.01	6.9	0.931	x	x
O=C1CSC(=S)N1/N=C/c1ccc(Cl)c([N+](=O)[O-])c1	50.5*	x	0.495	-3.2	1.03	x	48.0*
Cc1onc(-c2ccccc2Cl)c1C(=O)N1CCN(S(=O)(=O)c2ccc(F)c(F)c2)CC1	-7.3	x	1.07	-5.7	1.06	x	x
C#CCOCCOCCOCCNc1nc(N2CCN(C(=O)[C@H]([C@@H](C)CC)n3cc(CCCN=C(N)N)nn3)CC2)nc(N2CCN(C(=O)[C@H]([C@@H](C)CC)n3cc(CCCN=C(N)N)nn3)CC2)n1	-7.8	0.7	1.08	24.8	0.752	32.3	x
O=C(CCCc1ccccc1)Nc1ccnn1C1CCN(Cc2ccccc2)CC1	-56.4	x	1.56	-95.0	1.95	x	x
NS(=O)(=O)c1ccc2c(c1)oc(=O)c1cc(S(N)(=O)=O)ccc12	47.8*	0.9	0.522	3.3	0.967	9.2	56.6*
SMILES	mIAP inh	bIAP act	mIAP activ	hIAP inh	hIAP act	bIAP inhibitor	mIAP inh confirm
CC(CCc1ccccc1)NC(=O)CCC(=O)N1CCC(C(=O)O)CC1 (configuration not stated)	1.8	x	0.982	2.1	0.979	x	x
CC(NC(=S)Nc1ccc(S(=O)(=O)N2CCOCC2)cc1)C1CC2CCC1C2 (configuration not stated)	-301.6	1.1	4.02*	-45.4	1.45	-9.6	-145.0
CC(NC(=O)CSCc1ccccc1Br)c1ccccc1 (configuration not stated)	-1.2	0.7	1.01	-2.7	1.03	27.3	x
CCCn1c(=O)n(CC(=O)NCC2CCCO2)c(=O)c2c3c(sc21)COC(C)(C)C3 (configuration not stated)	-7.2	x	1.07	1.6	0.984	x	x
C=C(C)c1cccc(C(C)(C)NC(=O)Nc2ccc(C(N)=O)cc2)c1	-123.2	1.3	2.23*	-15.0	1.15	-27.8	-118.3
Cc1ccc(C)c(NC(=O)CCNS(=O)(=O)c2ccc3[nH]c(=O)oc3c2)c1	69.9*	x	0.301	-3.5	1.03	x	82.3*
CN(CC(=O)Nc1ccc(Cl)cc1)C(=O)Cn1[nH]c(=O)c2ccccc2c1=O	1.0	x	0.99	-5.0	1.05	x	x
CCCCOc1ccc(C2/C(=C(/O)c3ccc4c(c3)CC(C)O4)C(=O)C(=O)N2CCCN2CCOCC2)cc1OC (configuration not stated)	-3.9	x	1.04	-9.6	1.1	x	x
Cc1ccc(C2c3c(oc4ccccc4c3=O)C(=O)N2c2nncs2)cc1 (configuration not stated)	-8.1	x	1.08	1.7	0.983	x	x
Cc1ccc(NC(=O)NCCCCc2ccccc2)cc1	-62.1	x	1.62	-7.9	1.08	x	x
C/C(CC(=O)Nc1ccc2ccccc2c1)=N\NC(=O)c1cnccn1	6.2	0.9	0.938	-8.9	1.09	14.0	x
COc1ccc(-c2csc(Nc3ccc(S(N)(=O)=O)cc3)n2)cc1	-14.7	0.8	1.15	-13.3	1.13	21.4	x
CCOC(=O)C(=NCC1CCCO1)NNc1ccccc1Cl (configuration not stated)	4.8	x	0.952	8.1	0.919	x	x
NNC(=O)Nc1cccc(C(F)(F)F)c1	-1.2	1.1	1.01	1.5	0.985	-7.8	x
O=C(CN1C(=O)c2ccccc2S1(=O)=O)c1ccc(O)c(O)c1	52.7*	x	0.473	-4.4	1.04	x	57.1*
CC1(C)OC(=O)C(=Cc2ccc(-c3ccc(S(N)(=O)=O)cc3)o2)C(=O)O1	63.9*	1.2	0.361	1.3	0.987	-15.7	78.8*
Cc1cc(Cn2nc(-c3ccccc3)cc2C(=O)NCc2cccc(C(F)(F)F)c2)on1	-228.5	x	3.29*	5.4	0.946	x	-124.8
Brc1cccc(C2Nc3cccc4cccc(c34)N2)c1	11.8	x	0.882	22.1	0.779	x	x
Cc1ccc(C(=O)Nc2ccccc2C(=O)O)cc1S(=O)(=O)Nc1ccc(Br)cc1	12.6	x	0.874	1.4	0.986	x	x
COc1ccc([C@H]2CC(=O)c3c(O)cc(O)cc3O2)cc1O	8.2	x	0.918	-8.3	1.08	x	x
NS(=O)(=O)c1cc(C(=O)N=Nc2c(O)[nH]c3ccccc23)ccc1Cl	46.5*	x	0.535	14.0	0.86	x	48.0*
COc1ccc(-c2ccc(SCC(=O)c3ccccc3)nn2)cc1OC	-5.5	1.1	1.05	-2.7	1.03	-10.5	x
